High-throughput results from PubChem BioAssay.
Only some compounds are listed: those with a hit (about 2.9% of all), similar ones and a draw of the others.
MT stabilizer = microtubule stabilizers in HeLa cells. % tubulin-high responders, % at 10 µM. 200,000 tested, 0.83% active. AID 2205. HeLa tubulin immunostaining HCS, 24 h; share of cells brighter than vehicle mean+2SD;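 active = plate Z-score above 3 for both tubulin-high and condensed-nucleus cell shares, with cell loss under 80%, at 10 µM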;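 note: anti alpha tubulin signal scored within the nucleus-defined area of each cell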
Autophagy mod = autophagy modulation, high-content screen | calls only at 10 µM (by protocol) | 190,000 tested, 0.98% active | MEF GFP-LC3 puncta imaging; test concentration mostly 10 µM;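 active = percentage of spot-positive cells more than 3 SD above its plate mean, without a fluorescence outlier flag or 80% toxicity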;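 note: spot-positive cell cutoff set from DMSO-treated cells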
Wee1 stabilizer = blocks degradation of human Wee1 kinase | HeLa Luc-Wee1K328M stability, luciferase luminescence; 100% = proteasome inhibitor MG132 effect | reporter increase, % at 5 µM | 220,000 tested, 1.2% active | AID 1321;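 active = activation above the mean of all tested compounds plus 3 SD, set per screening run, cut at about 8.8% in these data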;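 note: cells exposed to compound for 20 h before luminescence read; 0% = DMSO alone and 100% = MG132 at 30 µM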
Target sequence (P30291 whole entry K328M): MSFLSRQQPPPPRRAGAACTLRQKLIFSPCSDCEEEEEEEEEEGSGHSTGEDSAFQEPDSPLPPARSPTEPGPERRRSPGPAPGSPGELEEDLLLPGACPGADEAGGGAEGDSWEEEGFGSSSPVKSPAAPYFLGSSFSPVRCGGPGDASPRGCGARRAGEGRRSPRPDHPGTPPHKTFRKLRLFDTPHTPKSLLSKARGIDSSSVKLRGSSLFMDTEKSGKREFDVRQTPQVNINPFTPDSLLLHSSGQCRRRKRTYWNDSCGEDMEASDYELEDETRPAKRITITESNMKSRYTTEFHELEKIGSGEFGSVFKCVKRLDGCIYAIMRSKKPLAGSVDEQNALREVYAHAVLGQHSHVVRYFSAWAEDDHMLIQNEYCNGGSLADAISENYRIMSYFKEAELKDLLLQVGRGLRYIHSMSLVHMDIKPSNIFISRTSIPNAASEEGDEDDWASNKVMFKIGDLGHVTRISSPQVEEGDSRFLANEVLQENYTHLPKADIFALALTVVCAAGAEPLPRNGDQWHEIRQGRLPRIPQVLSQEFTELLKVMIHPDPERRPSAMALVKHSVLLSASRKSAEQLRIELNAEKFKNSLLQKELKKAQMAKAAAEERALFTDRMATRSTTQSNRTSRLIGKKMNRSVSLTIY
Insulin prom up = MIN6 insulin promoter up-regulation; MIN6 insulin promoter-GFP reporter, high-content imaging; stronger effect = higher value; z-score at 5 µM; 190,000 tested, 0.3% active; AID 1625;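 active = z-score above 3 at 5 µM with at least 500 cells counted in the well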
b-catenin transl = alters nuclear translocation of beta-catenin in HeLa cells; immunofluorescence imaging; AID 1665; 190,000 tested, 0.3% active; nuclear translocation activity, % at 5 µM;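 active = nuclear translocation activity above 50% at 5 µM, with a well cell count of 50 or more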;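 note: per-cell ratio of nuclear to cytoplasmic median beta-catenin stain intensity; plate controls were DMSO negative control for no effect and GSK-3 inhibitor IX positive control for full effect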
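Test system: human HeLa cells, native beta-catenin. Compound dosing: 5 µM primary single dose, 0.1% DMSO, 0.02–20 µM confirmation series. Incubation: compound exposure 24 h at 37°C. Detection: beta-catenin immunostaining with DAPI counterstain, 20x imaging, 6 fields/well. Read-out basis: Nuclear/cytoplasmic beta-catenin signal ratio, % activation.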
An asterisk follows results filed as active.

What do the screens show for `Cc1cccc(C)c1OC(=O)CCN1C(=O)C2C3C=CC(C4CC34)C2C1=O` (stereo not given)?
MT stabilizer: 2; Autophagy mod: inactive; Wee1 stabilizer: 0; Insulin prom up: 0.37; b-catenin transl: -1

What do the screens show for `CCn1cc(C(=O)O)c(=O)c2cc(OC)ccc21`?
MT stabilizer: 4; Autophagy mod: inactive; Wee1 stabilizer: 0; Insulin prom up: 1.1; b-catenin transl: 0

Results for O=C(Nc1ccon1)c1sc2cc(F)ccc2c1Cl ?
MT stabilizer: 4; Autophagy mod: active; Wee1 stabilizer: 4; Insulin prom up: -0.17; b-catenin transl: 2

Results for COc1ccc2nc(Nc3nc(CSc4nnnn4-c4ccccc4)cc(=O)[nH]3)nc(C)c2c1 ?
MT stabilizer: 8; Autophagy mod: active; Wee1 stabilizer: 1; Insulin prom up: -0.43

Results for Cc1ccc(-c2csc3ncnc(Sc4nnc(CN5CCCCCC5=O)o4)c23)cc1 ?
MT stabilizer: 19*; Autophagy mod: active; Wee1 stabilizer: -2; Insulin prom up: 0.74; b-catenin transl: 0

What do the screens show for `Fc1ccc(-c2n[nH]c(=S)n2-c2ccc3c(c2)OCCO3)cc1`?
MT stabilizer: 2; Autophagy mod: inactive; Wee1 stabilizer: 9.1*; Insulin prom up: -0.82; b-catenin transl: -2

How did COc1ccc(C[C@H]2CN3C(=NC[C@@H]3Cc3ccc(O)cc3)N2CCNC(=O)c2ccc(C)c(Br)c2)cc1 do in these assays?
MT stabilizer: 5; Autophagy mod: inactive; Wee1 stabilizer: 2; Insulin prom up: -2.8; b-catenin transl: -1

How did O=c1c2cccc3c(N4CCOCC4)ccc(c32)c2nc3ccccc3n12 do in these assays?
Insulin prom up: 9.8*; b-catenin transl: 1

Results for c1ccc2oc(C3=NNC(=NC4CC4)SC3)cc2c1 ?
MT stabilizer: 3; Autophagy mod: inactive; Wee1 stabilizer: 15*; Insulin prom up: -0.36; b-catenin transl: -1

What do the screens show for `CC1CC(C)(C)NC(=S)N1CCCC(=O)NCCc1ccc(Cl)cc1` (stereo not given)?
MT stabilizer: 6; Autophagy mod: inactive; Wee1 stabilizer: 1; Insulin prom up: 0.08; b-catenin transl: 0

Results for Cn1c(=O)c(=O)n(C)c2cc(S(=O)(=O)N3CCCC3C(=O)NCc3ccco3)ccc21 (stereo not given) ?
Wee1 stabilizer: 9.0*; Insulin prom up: 1.2; b-catenin transl: 0

Results for C(=N\NC1=Nc2cccc3cccc1c23)/c1ccccn1 ?
MT stabilizer: 4; Autophagy mod: inactive; Wee1 stabilizer: 2; Insulin prom up: -1.5; b-catenin transl: 2

How did O=C(O)c1ccc(N/N=C/c2ccc(-c3ccccc3Cl)o2)cc1 do in these assays?
Wee1 stabilizer: -2; Insulin prom up: -0.15; b-catenin transl: 7

How did CNC(=O)CCCc1nc(-c2ccccc2Cl)no1 do in these assays?
MT stabilizer: 1; Autophagy mod: inactive; Wee1 stabilizer: 0; Insulin prom up: -1.1

Results for Cc1cccc(NC(=O)Nc2ccc(C#N)cc2)n1 ?
MT stabilizer: 8; Autophagy mod: inactive; Wee1 stabilizer: -3; Insulin prom up: 3.4*; b-catenin transl: 4

How did Cc1n[nH]c(C)c1N1C(=O)c2cccc3c(N4CCCCCC4)ccc(c23)C1=O do in these assays?
MT stabilizer: 5; Autophagy mod: active; Wee1 stabilizer: 2; b-catenin transl: 0

Results for CC(=O)c1cccc(NC(=O)C(=O)c2cn(CC(=O)N3CCCCC3)c3ccccc23)c1 ?
MT stabilizer: 3; Autophagy mod: inactive; Wee1 stabilizer: -2; Insulin prom up: -1.1; b-catenin transl: 0

How did O=C(NCCc1ccccc1)C(=O)NCc1ccncc1 do in these assays?
MT stabilizer: 2; Autophagy mod: inactive; Wee1 stabilizer: 2; Insulin prom up: -0.12

What do the screens show for `O=C(/C=C/c1ccccc1[N+](=O)[O-])N1CCCCC1`?
MT stabilizer: 2; Autophagy mod: inactive; Wee1 stabilizer: 9.1*; Insulin prom up: 0.04; b-catenin transl: -1

How did Cc1cc(N(C)C)ccc1N=Nc1ccc2ncccc2c1 do in these assays?
Wee1 stabilizer: -1; Insulin prom up: -0.08; b-catenin transl: 3

How did CCN1C(=O)/C(=C/N2CCc3ccccc32)SC1=S do in these assays?
MT stabilizer: 3; Autophagy mod: active; Wee1 stabilizer: -1; Insulin prom up: -1.2

Results for Cc1ccc(C(=O)N2CCN3C(=O)c4ccccc4C23c2ccc(Cl)cc2)cc1 (stereo not given) ?
MT stabilizer: 4; Autophagy mod: active; Wee1 stabilizer: 6; Insulin prom up: -0.62; b-catenin transl: 0

How did COc1ccc(S(=O)(=O)N2CCOCC2)cc1NC(=O)CSc1n[nH]c(C(C)C)n1 do in these assays?
MT stabilizer: 4; Autophagy mod: inactive; Wee1 stabilizer: 2; b-catenin transl: -2

Results for COc1cc([C@@H]2[C@H]3CN(C)CC=C3C(C#N)=C(N)C2(C#N)C#N)cc2c1OCO2 ?
MT stabilizer: 3; Autophagy mod: active; Wee1 stabilizer: 1

How did COc1ccccc1N(C)S(=O)(=O)c1ccc(C(=O)OCC(=O)Nc2ccccc2F)cc1 do in these assays?
MT stabilizer: 4; Autophagy mod: inactive; Wee1 stabilizer: 11*; Insulin prom up: -0.26; b-catenin transl: -2

What do the screens show for `COc1ccc(-c2c(C)n([O-])c3c([n+]2=O)CCCC3)cc1`?
MT stabilizer: 3; Autophagy mod: inactive; Wee1 stabilizer: -1; Insulin prom up: 0.68; b-catenin transl: -1

Results for CC/C(=N\NC(=O)CCC(=O)NCc1ccccc1)c1ccc(O)cc1 ?
MT stabilizer: 12*; Autophagy mod: inactive; Wee1 stabilizer: -4; Insulin prom up: inconclusive; b-catenin transl: 43

Results for COc1cc(OC)cc(C(C(=O)NC2CCCCC2)N(C(=O)c2ccno2)c2ccccc2)c1 (stereo not given) ?
MT stabilizer: 4; Autophagy mod: inactive; Wee1 stabilizer: 0; b-catenin transl: 1

How did Nc1nc(SCc2ccc(Cl)cc2Cl)nc2nc3c(cc12)CCCC3 do in these assays?
MT stabilizer: 2; Autophagy mod: active; Wee1 stabilizer: -3; Insulin prom up: 0.64

Results for COC(=O)c1ccc(C)c(NS(=O)(=O)c2ccc3c(c2)OCCO3)c1 ?
MT stabilizer: 21*; Autophagy mod: inactive; Wee1 stabilizer: -4; Insulin prom up: 0.12; b-catenin transl: 7

How did CCN(CC)S(=O)(=O)c1ccc2[nH]cc(C(=O)NCCC3=CCCCC3)c(=O)c2c1 do in these assays?
MT stabilizer: 33*; Autophagy mod: inactive; Wee1 stabilizer: -2; Insulin prom up: -6.4; b-catenin transl: 0

Results for Cc1ccccc1-n1c(C)cc(/C=N/Nc2ccc([N+](=O)[O-])cn2)c1C ?
MT stabilizer: 2; Autophagy mod: active; Wee1 stabilizer: -1; Insulin prom up: 0.2; b-catenin transl: 0
